For orientation: logD means the decadic logarithm of the distribution of all forms, ionised or not, between an organic phase and buffer at a given pH. One may read the thermodynamic solubility as solubility found after equilibrating the solid with the medium.

SMILES strings stand for the structures. Converted amounts (≈) assume the structure as drawn.

From ChEMBL document CHEMBL4808222, “Design and Synthesis of Novel Spiro Derivatives as Potent and Reversible Monoacylglycerol Lipase (MAGL) Inhibitors: Bioisosteric Transformation from 3-Oxo-3,4-dihydro-2H-benzo[b][1,4]oxazin-6-yl Moiety” (J Med Chem, 2021) come the findings set out here.

Series [1] in a line: Lipophilicity, logD of the compound at pH 7.4 by UPHLC analysis. It is filed as physicochemical. The settings on record: buffer.
Series [2] is described as follows: Drug uptake in C57BL/6J Jcl mouse assessed as plasma concentration at 1 mg/kg, po measured after 60 mins by LC-MS/MS analysis. Format: ADME, organism-based. The following applies: read-out: Drug uptake. In a few lines:
(§1)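 Male C57BL/6J Jcl mice, 8 weeks old, given a single oral dose as a suspension in 0.5% methylcellulose at 10 mL/kg. Plasma and brain hemispheres collected 60 min post-dose (n = 4 per group). Levels measured by LC/MS/MS.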

The nature of series [3]: Drug uptake in C57BL/6J Jcl mouse assessed as brain concentration at 1 mg/kg, po measured after 60 mins by LC-MS/MS analysis. Format: ADME, organism-based. The settings on record: read-out: Drug uptake. In a few lines: as §1
A short description of series [4]: Drug uptake in C57BL/6J Jcl mouse assessed as plasma concentration at 10 mg/kg, po measured after 60 mins by LC-MS/MS analysis. The following applies: read-out: Drug uptake. It is filed as ADME, organism-based. The method, boiled down: as §1
The nature of series [5]: Aqueous solubility of the compound in pH 6.8 JP2 fluid measured after 18 hrs by shake flask method based UHPLC analysis. Format: physicochemical.
Series [6] in a line: Drug uptake in C57BL/6J Jcl mouse assessed as brain concentration at 10 mg/kg, po measured after 60 mins by LC-MS/MS analysis. It is filed as ADME, organism-based. The following applies: read-out: Drug uptake. In a few lines:
as §1

A short description of series [7]: Drug uptake in C57BL/6J Jcl mouse assessed as plasma concentration at 3 mg/kg, po measured after 60 mins by LC-MS/MS analysis. It is filed as ADME, organism-based. The following applies: read-out: Drug uptake. In a few lines:
as §1

Series [8] can be described thus: Drug uptake in C57BL/6J Jcl mouse assessed as plasma concentration at 0.1 mg/kg, po measured after 60 mins by LC-MS/MS analysis. It is filed as ADME, organism-based. The settings on record: read-out: Drug uptake. The method, boiled down:
as §1

Series [9] can be described thus: Drug uptake in C57BL/6J Jcl mouse assessed as plasma concentration at 0.3 mg/kg, po measured after 60 mins by LC-MS/MS analysis. It is filed as ADME, organism-based. The following applies: read-out: Drug uptake. In a few lines:
as §1

Series [10] in a line: Drug uptake in C57BL/6J Jcl mouse assessed as brain concentration at 3 mg/kg, po measured after 60 mins by LC-MS/MS analysis. It is filed as ADME, organism-based. The settings on record: read-out: Drug uptake. In a few lines: as §1
Series [11] can be described thus: Drug uptake in C57BL/6J Jcl mouse assessed as brain concentration at 0.3 mg/kg, po measured after 60 mins by LC-MS/MS analysis. It is filed as ADME, organism-based. The following applies: read-out: Drug uptake. The method, boiled down: as §1
The nature of series [12]: Drug uptake in C57BL/6J Jcl mouse assessed as brain concentration at 0.1 mg/kg, po measured after 60 mins by LC-MS/MS analysis. It is filed as ADME, organism-based. The following applies: read-out: Drug uptake. In a few lines:
as §1

Compound `O=C1CC[C@H](CCC(=O)N2CCC(COc3ccc(F)cc3Cl)CC2)N1` yielded a logD in series [1] of 2.7.

As for `O=C1N[C@]2(CO1)C[C@H](C(=O)N1CC(OCc3ccc(Cl)cc3Cl)C1)C2`, in [1], the log distribution coefficient (logD) is 2.5.

In turn, `O=C1N[C@]2(CO1)C[C@H](C(=O)N1CC(OCc3ccc(C(F)(F)F)c(Cl)c3)C1)C2` showed a logD in series [1] of 2.4.

For the compound `Cc1ccc(COC2CN(C(=O)[C@H]3C[C@]4(COC(=O)N4)C3)C2)cc1Cl`, the concentration at 1 h in series [2] is 163 ng/mL; in [3], 169 ng/g; in series [4], 1520 ng/mL; in series [6], 711 ng/g; in series [7] it was 457 ng/mL; in [8], 17 ng/mL. Moreover, the concentration at 1 h in series [9] worked out at 62 ng/mL; in [10], 322 ng/g; in series [11], 99 ng/g; in series [12], 31 ng/g. Moreover, in series [1], the logD was 2.3. The same compound came in with a solubility (thermodynamic) at 18 h in [5] of 330 µg/mL (≈ 905 µM).

The compound `O=C1N[C@]2(CO1)C[C@H](C(=O)N1CCC(COc3ccc(F)cc3Cl)CC1)C2` had a logD in series [1] of 2.6.

`O=C1CCC(CCC(=O)N2CCC(COc3ccc(F)cc3Cl)CC2)N1` (stereo unspecified): the logD in [1] is 3.

On to `O=C1CC[C@@H](CCC(=O)N2CCC(COc3ccc(F)cc3Cl)CC2)N1`, for which the logD in series [1] came out at 2.7.

`O=C1COc2ncc(C(=O)N3CCC(COc4ccc(F)cc4Cl)CC3)cc2N1` yielded a logD in [1] of 3.

Regarding `O=C1N[C@]2(CO1)C[C@H](C(=O)N1CC(OCc3ccc(C(F)(F)F)c(C(F)(F)F)c3)C1)C2`, the logD in series [1] is 2.5.

As for `Cc1cc(COC2CN(C(=O)[C@H]3C[C@]4(COC(=O)N4)C3)C2)ccc1Cl`, the logD in [1] was 2.4.

Compound `CCC(Oc1ccc(F)cc1Cl)C1CCN(C(=O)[C@H]2C[C@]3(COC(=O)N3)C2)CC1` (stereo partly specified) had a logD in series [1] of 3.1.

As to `O=C1CCC2(CCCN(C(=O)N3CCC(COc4ccc(F)cc4Cl)CC3)C2)N1` (stereo unspecified), the logD in series [1] stood at 3.1.

In turn, `O=C1CCC(COC(=O)N2CCC(COc3ccc(F)cc3Cl)CC2)N1` (stereo unspecified) yielded a pH-dependent lipophilicity (logD) in series [1] of 2.7.

As for `CC(Oc1ccc(F)cc1Cl)C1CCN(C(=O)[C@H]2C[C@]3(COC(=O)N3)C2)CC1` (stereo partly specified), the logD in [1] turned out to be 2.8.

Turning to `O=C1COCC(CCC(=O)N2CCC(COc3ccc(F)cc3Cl)CC2)N1` (stereo unspecified), the logD in series [1] was 2.7.
